Measured values from ChEMBL document CHEMBL1795226, “Generation of novel radiolabeled opiates through site-selective iodination” (Bioorg Med Chem Lett, 2011).

Key:
[1] = biological target: T1, Kappa-type opioid receptor (Homo sapiens, UniProt P41145); assay: Binding affinity to KOR-1 expressed in CHO cells after 90 mins; assay type: cell-based; conditions: for Bmax: tested as the 125I-labelled form
Method in brief: (§1)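 Saturation binding of the carrier-free 125I-radioligand (KD) in membranes of CHO cells stably transfected with the named opioid receptor. For one DOR-1 saturation, specific activity was diluted 10-fold to allow higher ligand concentrations. Curves were fit to a single site by nonlinear regression. KD is the mean ± SEM of at least 3 independent determinations.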

[2] = biological target: T2, Delta-type opioid receptor (Homo sapiens, UniProt P41143); assay: Binding affinity to DOR-1 expressed in CHO cells after 90 mins; assay type: cell-based; conditions: for Bmax: tested as the 125I-labelled form; method in brief: as §1
T2 sequence (P41143 whole entry): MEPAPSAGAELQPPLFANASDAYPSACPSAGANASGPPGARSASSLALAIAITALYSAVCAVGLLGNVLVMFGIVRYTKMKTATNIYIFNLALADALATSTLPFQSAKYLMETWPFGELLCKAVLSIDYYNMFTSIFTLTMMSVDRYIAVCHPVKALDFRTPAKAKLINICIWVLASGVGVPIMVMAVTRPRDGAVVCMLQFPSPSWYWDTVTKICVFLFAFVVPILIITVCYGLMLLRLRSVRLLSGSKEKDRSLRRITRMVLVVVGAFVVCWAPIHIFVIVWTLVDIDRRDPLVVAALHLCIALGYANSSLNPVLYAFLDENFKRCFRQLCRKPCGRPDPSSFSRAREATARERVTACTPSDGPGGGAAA

[3] = biological target: T2, Delta-type opioid receptor; assay: Displacement of [3H]-DPDPE from DOR-1 expressed in CHO cells after 60 mins; assay type: cell-based
Method in brief: (§2)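 Competition binding in membranes of CHO cells stably transfected with MOR-1, DOR-1 or KOR-1. Tracers were 1 nM 3H-DAMGO (MOR-1), 3H-DPDPE (DOR-1) or 3H-U69,593 (KOR-1). IC50 came from nonlinear regression and was converted to Ki. Values are the mean ± SEM of at least three independent replications.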

[4] = biological target: T3, Mu-type opioid receptor (Homo sapiens, UniProt P35372); assay: Displacement of [3H]-DAMGO from MOR-1 expressed in CHO cells after 150 mins; assay type: cell-based; method in brief: as §2
T3 sequence (P35372 whole entry): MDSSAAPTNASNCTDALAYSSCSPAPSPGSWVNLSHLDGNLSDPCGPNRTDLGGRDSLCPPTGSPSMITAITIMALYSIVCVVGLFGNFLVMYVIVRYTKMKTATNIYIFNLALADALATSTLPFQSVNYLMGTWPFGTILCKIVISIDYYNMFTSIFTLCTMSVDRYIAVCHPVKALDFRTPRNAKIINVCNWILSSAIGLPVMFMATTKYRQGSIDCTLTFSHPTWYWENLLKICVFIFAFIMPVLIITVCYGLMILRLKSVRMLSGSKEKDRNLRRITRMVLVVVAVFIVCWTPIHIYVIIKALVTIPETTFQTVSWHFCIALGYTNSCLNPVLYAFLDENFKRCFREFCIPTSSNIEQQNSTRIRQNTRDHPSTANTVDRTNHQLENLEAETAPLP

[5] = biological target: T1, Kappa-type opioid receptor; assay: Displacement of [3H]-U69593 from KOR-1 expressed in CHO cells after 60 mins; assay type: cell-based; method in brief: as §2
[6] = biological target: T3, Mu-type opioid receptor; assay: Binding affinity to MOR-1 expressed in CHO cells after 90 mins; assay type: cell-based; conditions: for Bmax: tested as the 125I-labelled form; method in brief: as §1
[7] = biological target: T3, Mu-type opioid receptor; assay: biochemical; assay type: cell-based, CHO
[8] = biological target: T3, Mu-type opioid receptor; assay: biochemical; assay type: cell-based, CHO; remark: listed apart in the source
[9] = biological target: T3, Mu-type opioid receptor; assay: biochemical; assay type: cell-based, CHO; remark: listed apart in the source
[10] = biological target: T1, Kappa-type opioid receptor; assay: Displacement of [125I]-IBNtxA from KOR-1 expressed in CHO cells; assay type: cell-based
[11] = biological target: T1, Kappa-type opioid receptor; assay: Displacement of [125I]-IBNalA from KOR-1 expressed in CHO cells; assay type: cell-based

T1 sequence (P41145 whole entry): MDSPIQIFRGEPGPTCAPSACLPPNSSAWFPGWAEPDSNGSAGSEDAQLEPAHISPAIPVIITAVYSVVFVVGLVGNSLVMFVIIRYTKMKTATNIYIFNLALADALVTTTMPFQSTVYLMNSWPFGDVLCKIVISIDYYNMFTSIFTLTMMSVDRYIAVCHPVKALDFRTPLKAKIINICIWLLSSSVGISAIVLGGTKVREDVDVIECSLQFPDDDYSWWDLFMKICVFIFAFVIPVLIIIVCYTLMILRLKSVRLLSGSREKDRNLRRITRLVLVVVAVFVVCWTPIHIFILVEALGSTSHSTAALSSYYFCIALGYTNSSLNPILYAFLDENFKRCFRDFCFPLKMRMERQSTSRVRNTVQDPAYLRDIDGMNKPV

Work on O=C(N[C@@H]1CC[C@@]2(O)[C@H]3Cc4ccc(O)c5c4[C@@]2(CCN3CC2CC2)[C@H]1O5)c1cccc(I)c1 yielded a Bmax [1] of 0.57 pmol/mg, a Bmax [2] of 0.96 pmol/mg and a Ki [3] of 0.58 nM. For the same molecule, the Ki [4] was 2.5 nM, the Ki [5] was 0.23 nM and the Bmax [6] was 3.81 pmol/mg.
CN1CC[C@]23c4c5ccc(O)c4O[C@H]2[C@H](NC(=O)c2cccc([125I])c2)CC[C@@]3(O)[C@H]1C5 gave a Kd [6] of 0.08 nM.
For C=CCN1CC[C@]23CCCC[C@H]2[C@H]1Cc1ccc(O)cc13 [LEVALLORPHAN], the Ki [7] was 1.69 nM, the Ki [8] was 0.48 nM and the Ki [9] was 1.29 nM.
O=C(N[C@@H]1CC[C@@]2(O)[C@H]3Cc4ccc(O)c5c4[C@@]2(CCN3CC2CC2)[C@H]1O5)c1cccc([125I])c1 was tested, and the Kd [1] was 0.027 nM, the Kd [2] was 0.24 nM and the Kd [6] was 0.11 nM.
Work on N=C(N)Nc1ccc2[nH]c3c(c2c1)C[C@@]1(O)[C@H]2Cc4ccc(O)c5c4[C@@]1(CCN2CC1CC1)[C@H]3O5 [GUANIDINONALTRINDOLE] yielded a Ki [10] of 0.15 nM and a Ki [11] of 0.19 nM.
CN1CC[C@]23c4c5ccc(O)c4O[C@H]2[C@H](NC(=O)c2cccc(I)c2)CC[C@@]3(O)[C@H]1C5 showed a Ki [4] of 1.75 nM, a Ki [5] of 9 nM and a Bmax [6] of 1.49 pmol/mg.
C=CCN1CC[C@]23c4c5ccc(O)c4O[C@H]2[C@H](NC(=O)c2cccc(I)c2)CC[C@@]3(O)[C@H]1C5 was tested, and the Bmax [1] was 1.15 pmol/mg, the Bmax [2] was 2.7 pmol/mg and the Ki [3] was 2.55 nM. For the same molecule, the Ki [4] was 0.7 nM, the Ki [5] was 0.08 nM and the Bmax [6] was 1.18 pmol/mg.
For C=CCN1CC[C@]23c4c5ccc(O)c4O[C@H]2[C@H](NC(=O)c2cccc([125I])c2)CC[C@@]3(O)[C@H]1C5, the Kd [1] was 0.05 nM, the Kd [2] was 2.5 nM and the Kd [6] was 0.22 nM.
